The values that follow come from ChEMBL document CHEMBL1123582, “Substituted 2-(2-hydroxyphenyl)benzimidazoles as potential agents for the control of periodontal diseases” (1987).

Molecules are shown by their SMILES. ≈ marks a conversion by molar mass, not a printed value. Calls of active or inactive are those of the source. The rule behind the calls is not given here.

Experiment [1] concerns Porphyromonas gingivalis. Put plainly: Evaluated for the in vitro minimum bactericidal concentration (MBC) against periopathogenic Bacteroides gingivalis bacteria. It counts as functional. An outline of the steps: (§1)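 B. gingivalis 381, maintained in Trypticase Soy Broth plus excess CaCO3, was assayed by tube dilution. Stocks of 1 mg/100 μL in EtOH or Me2SO were diluted 100-fold or more to give 3-fold dilutions in Bacto Anaerobe broth. Inoculum was 50 μL of log-phase culture at 10⁸ cfu/mL, with incubation at 37 °C anaerobically (5% CO2/10% H2/85% Ar). Concentrations are μg/mL, consistent for triplicate assays.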

The subject of experiment [2] is Actinomyces viscosus. Put plainly: Evaluated for the in vitro minimum bactericidal concentration (MBC) against periopathogenic Actinomycetes viscosus bacteria. It counts as functional. In outline: (§2)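 Tested against A. viscosus M100-2000, maintained in Trypticase Soy Broth with excess CaCO3, by tube dilution. EtOH or Me2SO stocks (1 mg/100 μL) were diluted at least 100-fold into 3-fold dilution series in Bacto Anaerobe broth. Tubes were seeded with 50 μL of 10⁸ cfu/mL log-phase culture and held at 37 °C in an anaerobic chamber (5% CO2, 10% H2, 85% Ar). Values are in μg/mL, consistent in triplicate.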

In experiment [3] the test system is Aggregatibacter actinomycetemcomitans. Nature of the experiment: Evaluated for the in vitro minimum bactericidal concentration (MBC) against periopathogenic Actinobacillus actinomycetemcommitans bacteria. It counts as functional. In outline:
(§3)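 Tube dilution test against A. actinomycetemcomitans Y4, kept in Trypticase Soy Broth with excess CaCO3. Compound stocks of 1 mg/100 μL EtOH or Me2SO were diluted at least 100-fold into 3-fold series in Bacto Anaerobe broth. Each tube got 50 μL of log-phase inoculum at 10⁸ cfu/mL and was incubated at 37 °C under anaerobic 5% CO2/10% H2/85% Ar. Values are μg/mL, consistent across triplicates.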

For experiment [4] the test system is unchanged. Put plainly: Evaluated for the in vitro minimum bactericidal concentration (MBC) against periopathogenic Actinobacillus actinomycetemcommitans bacteria; NE means not effective. It counts as functional, organism-based. An outline of the steps:
as §3

In experiment [5] the test system is Porphyromonas gingivalis. Nature of the experiment: Evaluated for the in vitro minimum bactericidal concentration (MBC) against periopathogenic Bacteroides gingivalis bacteria; NE means not effective. It counts as functional, organism-based. In outline: as §1
Experiment [6] has as its system Actinomyces viscosus. Nature of the experiment: Evaluated for the in vitro minimum bactericidal concentration (MBC) against periopathogenic Actinomycetes viscosus bacteria; NE means not effective. It counts as functional, organism-based. In outline: as §2
The test system of experiment [7] is Actinomyces viscosus. Put plainly: Evaluated for the in vitro minimum bactericidal concentration (MBC) against periopathogenic Actinomycetes viscosus bacteria;NE means not effective. It counts as functional, organism-based. In outline: as §2
In experiment [8] the test system is Actinomyces viscosus. Put plainly: Evaluated for the in vitro minimum bactericidal concentration (MBC) against periopathogenic Actinomycetes viscosus bacteria. It counts as functional. In outline: as §2

Regarding `Oc1c(Br)cc(Br)cc1-c1nc2cc(Cl)ccc2[nH]1`, the MBC in experiment [1] turned out to be 0.05 µg/mL (≈ 0.124 µM); in experiment [2] it was 0.5 µg/mL (≈ 1.24 µM); in experiment [3], 5 µg/mL (≈ 12.4 µM).
With `CCCCCCCCCC(=O)c1ccc(O)c(-c2nc3cc(C(F)(F)F)ccc3[nH]2)c1`, the MBC result in experiment [4], in experiment [5] and in experiment [6] was “inactive” in each case.
Regarding `CCCCCCC(=O)c1ccc(O)c(-c2nc3cc(C)ccc3[nH]2)c1`, the MBC result in experiment [4], in experiment [5] and in experiment [6] was “inactive” in each case.
`CCCCCCCCC(=O)c1ccc(O)c(-c2nc3cc(Cl)ccc3[nH]2)c1`: the MBC entry in experiment [4], in experiment [5] and in experiment [6] was “inactive” in each case.
Consider `CCCCCCCCC(=O)c1ccc(O)c(-c2nc3cc([N+](=O)[O-])ccc3[nH]2)c1`, for which the MBC result in experiment [4], in experiment [5] and in experiment [6] was “inactive” each time.
Regarding `CCCCCCCCC(=O)c1ccc(O)c(-c2nc3cc(C(F)(F)F)ccc3[nH]2)c1`, the MBC came to 0.1 µg/mL (≈ 0.239 µM) in experiment [1] and 0.5 µg/mL (≈ 1.19 µM) in experiment [2].
As to `Cc1ccc2[nH]c(-c3ccccc3O)nc2c1`, the MBC in experiment [1] and in experiment [3] was 1 µg/mL (≈ 4.46 µM) in each case. Further, the MBC result in experiment [6] was “inactive”.
Turning to `CCCC(=O)c1ccc(O)c(-c2nc3cc(C(F)(F)F)ccc3[nH]2)c1`, the MBC in experiment [1] came to 0.05 µg/mL (≈ 0.144 µM); in experiment [2], 0.5 µg/mL (≈ 1.44 µM); in experiment [3] it was 5 µg/mL (≈ 14.4 µM).
For `CCCCCCC(=O)c1ccc(O)c(-c2nc3cc(C(F)(F)F)ccc3[nH]2)c1`, the MBC in experiment [1] was determined as 0.05 µg/mL (≈ 0.128 µM); in experiment [2] it was 0.5 µg/mL (≈ 1.28 µM). In experiment [4], the MBC result was “inactive”.
For `Oc1ccccc1-c1nc2cc(C(F)(F)F)ccc2[nH]1`, the MBC in experiment [1] turned out to be 50 µg/mL (≈ 180 µM). Besides, the MBC entry in experiment [4] and in experiment [7] was “inactive” each time.
On to `CCCCCCCCC(=O)c1ccc(O)c(-c2nc3cc(C)ccc3[nH]2)c1`, for which, in experiment [4], the MBC entry is “inactive”. The MBC in experiment [2] worked out at 10 µg/mL (≈ 27.4 µM).
Take `CCCCCC(=O)c1ccc(O)c(-c2nc3cc(C(F)(F)F)ccc3[nH]2)c1`: the MBC in experiment [1] amounted to 0.1 µg/mL (≈ 0.266 µM); in experiment [2], 0.5 µg/mL (≈ 1.33 µM). For the same compound, in experiment [4], the MBC entry was “inactive”.
In the case of `N=C(NCCCCCCNC(=N)NC(=N)Nc1ccc(Cl)cc1)NC(=N)Nc1ccc(Cl)cc1` [CHLORHEXIDINE], the results for the MBC in experiment [1], in experiment [2] and in experiment [3] were 0.05 µg/mL (≈ 0.0989 µM), 0.5 µg/mL (≈ 0.989 µM) and 0.5 µg/mL (≈ 0.989 µM), respectively.
As for `Oc1c(Br)cc(Br)cc1-c1nc2cc(C(F)(F)F)ccc2[nH]1`, the values for the MBC in experiment [1], in experiment [2] and in experiment [3] were 0.05 µg/mL (≈ 0.115 µM), 0.1 µg/mL (≈ 0.229 µM) and 1 µg/mL (≈ 2.29 µM), respectively.
As for `CCCCCCCC(=O)c1ccc(O)c(-c2nc3cc(C(F)(F)F)ccc3[nH]2)c1`, the MBC in experiment [1] and in experiment [2] was 0.5 µg/mL (≈ 1.24 µM) throughout. Besides, the MBC entry in experiment [4] is “inactive”.
`CCCCC(=O)c1ccc(O)c(-c2nc3cc(C(F)(F)F)ccc3[nH]2)c1`: the MBC in experiment [1] and in experiment [8] was 0.5 µg/mL (≈ 1.38 µM) in each case. In addition, the MBC entry in experiment [4] was “inactive”.
In the case of `O=C(Nc1ccc(Br)cc1)c1cc(Br)cc(Br)c1O` [TRIBROMSALAN], the MBC in experiment [1] was determined as 0.05 µg/mL (≈ 0.111 µM); in experiment [2], 1 µg/mL (≈ 2.22 µM); in experiment [3] it was 0.5 µg/mL (≈ 1.11 µM).
Regarding `CN(C)[C@@H]1C(O)=C(C(N)=O)C(=O)[C@@]2(O)C(O)=C3C(=O)c4c(O)cccc4[C@@](C)(O)[C@H]3C[C@@H]12` [TETRACYCLINE], the MBC in experiment [1] is 0.05 µg/mL (≈ 0.113 µM); in experiment [2], 0.5 µg/mL (≈ 1.13 µM); in experiment [3] it was 0.5 µg/mL (≈ 1.13 µM).
Consider `CCCCCCCC(=O)c1ccc(O)c(-c2nc3cc(Cl)ccc3[nH]2)c1`, for which the MBC result in experiment [6] is “inactive”.
For the compound `CCCCCCC(=O)c1ccc(O)c(-c2nc3cc(Cl)ccc3[nH]2)c1`, the MBC entry in experiment [4], in experiment [5] and in experiment [6] was “inactive” throughout.
